Measurements from article PMC2745078 (Journal of medicinal chemistry, 2009).
Read-outs that look alike come from different tables or passages of the source.

Experiments:
Dye aggregation = format: physicochemical; conditions: for slope of double log plot of monomer versus dimer concentration / dissociation equilibrium constant for dimerization (Kdim): assembly buffer; for dissociation equilibrium constant for dimerization (Kdim): 1 h at 37°C, mean ± S.D.
human 2N4R tau [1] = molecular target: T1, human 2N4R tau (Homo sapiens, UniProt P10636); experiment: Filter trap assay for ODS-induced fibrillization of tau; format: biochemical
T1 sequence (P10636 1-441 isoform P10636-8): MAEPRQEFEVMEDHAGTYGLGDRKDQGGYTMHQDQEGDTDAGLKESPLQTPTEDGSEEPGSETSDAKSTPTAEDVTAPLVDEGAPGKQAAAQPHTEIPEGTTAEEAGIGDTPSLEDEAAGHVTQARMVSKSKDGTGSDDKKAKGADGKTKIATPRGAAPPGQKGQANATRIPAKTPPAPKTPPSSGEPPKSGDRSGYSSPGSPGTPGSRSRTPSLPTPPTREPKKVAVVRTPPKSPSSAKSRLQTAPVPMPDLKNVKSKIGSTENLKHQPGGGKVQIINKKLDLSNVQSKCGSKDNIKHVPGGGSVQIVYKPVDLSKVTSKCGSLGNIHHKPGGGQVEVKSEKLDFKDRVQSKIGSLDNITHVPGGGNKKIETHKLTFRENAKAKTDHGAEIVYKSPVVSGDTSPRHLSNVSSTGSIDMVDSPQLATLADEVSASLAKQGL

human 2N4R tau [2] = molecular target: T1, human 2N4R tau; conditions: near physiological buffer conditions and tau concentrations ref 9; cited from earlier work
human 2N4R tau [3] = molecular target: T1, human 2N4R tau; conditions: electron microscopy assay format
[4] = system: organotypic slices from JNPL3 transgenic mice; experiment: Organotypic slice culture, cleaved PARP1 and α-tubulin levels; format: cell-based; conditions: seven days
[5] = system: sarkosyl-insoluble tau in organotypic slices from JNPL3 transgenic mice (human tau P301L); experiment: Organotypic slice culture, sarkosyl-insoluble tau; format: cell-based
Summary of the method: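 Cortex/hippocampus of postnatal day-10 JNPL3 mice cut at 400 μm and cultured on membrane inserts 14 days (25% serum). One hemisphere given test compound (0.1 nM–1 μM) for 7 days; contralateral hemisphere given 0.008% DMSO. RIPA extracts equalised for protein, incubated in 1% sarkosyl, spun at 100,000g. Pellet immunoblotted with CP27. Densitometry n = 3, normalised to vehicle; Student's t test.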

cell culture models = cell culture models ref 21, 26, 25; cited from earlier work

CCN1/C(=C/C=C/C=C/C=C/c2sc3ccccc3[n+]2CC)Sc2ccccc21.[I-] [Compound 5]
slope of double log plot of monomer versus dimer concentration (Dye aggregation): 1.7 ± 0.1 | dissociation equilibrium constant for dimerization (Kdim) (Dye aggregation): 0.68 ± 0.04 µM

CCCN1/C(=C/C=C/C2=[N+](CCC)c3ccccc3C2(C)C)C(C)(C)c2ccccc21.[I-] [Compound 9]
reduction of inhibitory potency (human 2N4R tau [1]; 9 (three-carbon N-alkyl) versus 8 (two-carbon)): ~ 3 fold

CC(/C=C1\Sc2ccccc2N1CCCS(=O)(=O)[O-])=C\c1sc2ccccc2[n+]1CCCS(=O)(=O)[O-].CC[n+]1ccccc1 [Compound 12]
inhibitory activity (human 2N4R tau [1]; at up to 10 μM concentration): completely lost | slope of double log plot of monomer versus dimer concentration (Dye aggregation): 1.8 ± 0.1 | dissociation equilibrium constant for dimerization (Kdim) (Dye aggregation): 7.5 ± 0.4 µM

CCN1/C(=C/C=C/c2oc3ccccc3[n+]2CC)Oc2ccccc21.[I-] [Compound 6]
inhibitory activity (human 2N4R tau [1]; at the highest concentration tested): essentially no inhibitory activity

CCC(/C=C1\Sc2ccc(OC)cc2N1CCO)=C\c1sc2ccc(OC)cc2[n+]1CCO.[I-] [Compound 1]
IC50 (human 2N4R tau [2]): submicromolar

CCCCCCN1/C(=C/C=C/c2sc3ccccc3[n+]2CCCCCC)Sc2ccccc21.[I-] [Compound 10]
inhibitory activity (human 2N4R tau [1]; at up to 10 μM concentration): completely eliminated activity

CCN1/C(=C/C=C/C2=[N+](CC)c3ccccc3C2(C)C)C(C)(C)c2ccccc21.[I-] [Compound 8]
dimerization (Dye aggregation; any concentration tested up to 96 μM): did not dimerize

CN(C)c1ccc2nc3ccc(N(C)C)cc3[s+]c2c1.[Cl-] [Methylene blue, 3,7-bis(dimethylamino)phenothiazin-5-ium chloride]
behaviour as antagonist (human 2N4R tau [3]): partial antagonist

CCN1/C(=C/C(C)=C/c2sc3ccccc3[n+]2CC)Sc2ccccc21.[I-] [Compound 11, 3,3’-diethyl-9-methylthiacarbocyanine iodide]
levels of α-tubulin ([4]; 1 nM): unchanged | levels of α-tubulin ([4]; 1 μM): depletion of α-tubulin | levels of cleaved PARP1 ([4]; any tested concentration): did not increase | decrease of IC50 by methyl meso substituent (human 2N4R tau [1]; 11 versus hydrogen meso compound): 3 fold | IC50 (human 2N4R tau [1]; IC50, filter trap assay): ~0.3 µM | slope of double log plot of monomer versus dimer concentration (Dye aggregation): 2.3 ± 0.1 | dissociation equilibrium constant for dimerization (Kdim) (Dye aggregation): 20.9 ± 0.7 µM | concentration for dimerization relative to 1 (Dye aggregation; higher than 1 under identical conditions): 10.0 ± 0.2 fold | effect on tau aggregation ([5]; 100 nM, seven days): Inhibitory activity was lost | effect on tau aggregation ([5]; 300 nM and above, seven days): tau aggregation was induced | tau aggregation relative to DMSO vehicle alone ([5]; 1 – 10 nM, seven days): ~ 50% | lowest media concentration inhibiting tau aggregation ([5]; organotypic slices): 1 nM | concentration initiating apoptosis and collapse of the microtubule cytoskeleton (cell culture models): > 300 nM
